For 22 compounds, C100 and RA results are on record in ChEMBL document CHEMBL1122057, “Synthesis and structure--activity relationship of nonyl 3-acyldithiocarbazates and related compounds for uncoupling activities” (J Med Chem, 1982).

Calls of active or inactive are those of the source. The calls are words filed in the database; no cut-off is given here.

The species named for experiment [1] is Rattus norvegicus. Briefly: Concentration required for the maximal release of state 4 respiration of rat liver mitochondria using succinate as substrate; Inactive. It is filed as functional. Summed up:
(§1)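 Rat liver mitochondria isolated by a prior method, about 0.7 mg/mL in most runs. Medium: 200 mM sucrose, 2 mM MgCl2, 1 mM EDTA, 10 mM potassium phosphate pH 7.2, 25 °C. Substrate 10 mM succinate plus rotenone 1 μg/mg protein. O2 uptake in state 4 followed by Clark electrode after compound addition. Value is the concentration giving maximal release of respiration.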

Experiment [2] is filed under the species Rattus norvegicus. The experiment in a line: Concentration required for the maximal release of state 4 respiration of rat liver mitochondria, relative to N'-Benzoyl-hydrazinecarbodithioic acid nonyl ester. It is filed as functional, organism-based.
The species entered for experiment [3] is Rattus norvegicus. The experiment in a line: Concentration required for the maximal release of state 4 respiration of rat liver mitochondria using succinate as substrate. It is filed as functional. Summed up:
as §1

Regarding `CCCCCCCCCSC(=S)N(C)N(C)C(=O)c1ccccc1`, the C100 entry in the experiment filed under Rattus norvegicus [1] was “inactive”. This compound also registered an RA in the experiment filed under Rattus norvegicus [2] of 0.

For the compound `CCCCCCCCCS/C(=N/N(C)C(=O)c1ccccc1)SC`, the C100 result in the experiment filed under Rattus norvegicus [1] was “inactive”. For the same compound, the RA in the experiment listed under Rattus norvegicus [2] amounted to 0.

As to `CCCCCCCCCS/C(S)=N/NC(=O)c1cccc2ccccc12`, the RA in the experiment filed under Rattus norvegicus [2] turned out to be 47. Moreover, the C100 in the experiment listed under Rattus norvegicus [3] amounted to 3.36 µM.

`CCCCCCCCCS/C(S)=N/N(C)C(=O)c1ccccc1` registered an RA in the experiment filed under Rattus norvegicus [2] of 1.3. For the same compound, the C100 in the experiment listed under Rattus norvegicus [3] was 112 µM.

`CCCCCCCCCSC(=S)N(C)NC(=O)c1ccccc1`: in the experiment listed under Rattus norvegicus [2], the RA was 6.9. In addition, the C100 in the experiment listed under Rattus norvegicus [3] stood at 40.3 µM.

In the case of `CCCCCCCCCSC(=S)NC(=O)c1ccccc1`, in the experiment filed under Rattus norvegicus [2], the RA was 5.7. In addition, in the experiment filed under Rattus norvegicus [3], the C100 turned out to be 27.9 µM.

The compound `CCCCCCCCCS/C(S)=N/N=C/c1ccccc1` showed an RA in the experiment filed under Rattus norvegicus [2] of 0.26. In the experiment listed under Rattus norvegicus [3], this compound showed a C100 of 604 µM.

In the experiment filed under Rattus norvegicus [2], `CCCCCCCCCS/C(S)=N/NC(=O)c1ccccc1` returned an RA of 100. Also, the C100 in the experiment filed under Rattus norvegicus [3] came to 1.59 µM.

For `CCCCCCCCCS/C(S)=N/NC(=O)c1ccc(N(C)C)cc1`, in the experiment filed under Rattus norvegicus [2], the RA turned out to be 23. The compound also had a C100 in the experiment filed under Rattus norvegicus [3] of 6.9 µM.

The compound `CCCCCCCCCS/C(S)=N/NC(=O)c1ccc([N+](=O)[O-])cc1` returned an RA in the experiment filed under Rattus norvegicus [2] of 125. Further, the C100 in the experiment filed under Rattus norvegicus [3] was 1.27 µM.

`CCCCCCCCCS/C(S)=N/NC(=O)c1ccc(Cl)cc1` registered an RA in the experiment filed under Rattus norvegicus [2] of 109. In addition, the C100 in the experiment filed under Rattus norvegicus [3] is 1.46 µM.

In the experiment filed under Rattus norvegicus [2], `CCCCCCCCCS/C(=N/NC(=O)c1ccccc1)SC` had an RA of 9.3. Also, the C100 in the experiment listed under Rattus norvegicus [3] was found to be 30.1 µM.

Regarding `CCCCCCCCCS/C(S)=N/NC(=O)c1ccc(Cl)c(Cl)c1`, in the experiment listed under Rattus norvegicus [2], the RA came out at 82. In the experiment listed under Rattus norvegicus [3], this compound displayed a C100 of 1.93 µM.

In the experiment filed under Rattus norvegicus [2], `CCCCCCCCCS/C(S)=N/NC(=O)C1CCCCC1` had an RA of 35. This compound displayed a C100 in the experiment filed under Rattus norvegicus [3] of 4.52 µM.

Turning to `CCCCCCCCCS/C(S)=N/NCc1ccccc1`, the RA in the experiment listed under Rattus norvegicus [2] stood at 0.02. In the experiment filed under Rattus norvegicus [3], this compound came in with a C100 of 8350 µM.

On to `CCCCCCCCCS/C(S)=N/NC(=O)c1ccc(F)cc1`, for which the RA in the experiment listed under Rattus norvegicus [2] turned out to be 101. The compound also yielded a C100 in the experiment filed under Rattus norvegicus [3] of 1.57 µM.

In turn, `CCCCCCCCCS/C(S)=N/Nc1ccccc1` gave an RA in the experiment filed under Rattus norvegicus [2] of 0.1. In the experiment listed under Rattus norvegicus [3], the C100 is 1530 µM.

For `CCCCCCCCCS/C(S)=N/Cc1ccccc1`, the RA in the experiment filed under Rattus norvegicus [2] is 0.44. The compound also came in with a C100 in the experiment listed under Rattus norvegicus [3] of 360 µM.

For the compound `CCCCCCCCCS/C(S)=N/NC(C)=O`, the RA in the experiment filed under Rattus norvegicus [2] worked out at 0.61. Also, the C100 in the experiment listed under Rattus norvegicus [3] is 457 µM.

Turning to `CCCCCCCCCS/C(S)=N/c1ccccc1`, the C100 result in the experiment filed under Rattus norvegicus [1] was “inactive”. In the experiment filed under Rattus norvegicus [2], this compound returned an RA of 0.

`CCCCCCCCCS/C(S)=N/NC(=O)c1ccccn1` yielded an RA in the experiment filed under Rattus norvegicus [2] of 112. In addition, the C100 in the experiment listed under Rattus norvegicus [3] worked out at 1.42 µM.

In the case of `CCCCCCCCCS/C(S)=N/NC(=O)c1ccc(OC)cc1`, the RA in the experiment filed under Rattus norvegicus [2] was 65. In the experiment listed under Rattus norvegicus [3], this compound displayed a C100 of 2.46 µM.
